Measurements gathered from unrelated publications.
Observed: cell growth or viability

| Structure (SMILES) | cell line | test | conditions | measurement | value |
| --- | --- | --- | --- | --- | --- |
| COc1cc2c(cc1OS(N)(=O)=O)CCN(S(=O)(=O)c1ccccc1OC)C2 | DU-145 | WST-1 | 96 h | GI50 | > 100 µM |
| O=C(O)c1ccc(C(c2c[nH]c3ccccc23)c2c[nH]c3ccccc23)cc1 | LNCaP | MTT | 100 µM, 48 h | inhibition | 100% |
| COc1cc2c(cc1O)CCN(Cc1cccc(O)c1)C2 | DU-145 | WST-1 | 96 h | GI50 | > 100 µM |
| Cn1cc(C(c2ccc(C(=O)O)cc2)c2cn(C)c3ccccc23)c2ccccc21 | LNCaP | MTT | 100 µM, 48 h | inhibition | 95% |
| COc1cc2c(cc1O)CCN(Cc1cccc(OC(F)(F)F)c1)C2 | DU-145 | WST-1 | 96 h | GI50 | 55 µM |
| O=C(O)/C=C/c1cccc(C(c2c[nH]c3ccccc23)c2c[nH]c3ccccc23)c1 | DU-145 | MTT | 100 µM, 48 h | inhibition | 28% |
| COc1ccc(CN2CCc3cc(OS(N)(=O)=O)c(OC)cc3C2)cc1OC | DU-145 | WST-1 | 96 h | GI50 | 8.54 µM |
| Cc1cccc2c(C(c3ccc(/C=C/C(=O)O)s3)c3c[nH]c4c(C)cccc34)c[nH]c12 | DU-145 | MTT | 100 µM, 48 h | inhibition | 78% |
| COc1cc2c(cc1OS(N)(=O)=O)CCN(Cc1cccc([N+](=O)[O-])c1)C2 | DU-145 | WST-1 | 96 h | GI50 | 3.03 µM |
| FC(F)(F)c1ccc(C(c2c[nH]c3ccccc23)c2c[nH]c3ccccc23)cc1 | DU-145 | MTT | 100 µM, 48 h | inhibition | 95% |
| COc1ccc(-c2ccc(-c3ccc(C(=N)N)nc3)s2)cc1Cl | BT-549 | SRB | – | GI50 | 1.72 µM |
| CC(C)C[C@H](NC(=O)[C@H](Cc1ccccc1)NC(=O)c1cnccn1)B(O)O | LN-229 | ATP luminescence | – | IC50 | 7.9 nM |
| CC(=O)O[C@@]12CO[C@@H]1C[C@H](O)[C@@]1(C)C(=O)[C@H](O)C3=C(C)[C@@H](OC(=O)[C@H](O)[C@@H](NC(=O)OC(C)(C)C)c4ccccc4)C[C@@](O)([C@@H](OC(=O)c4ccccc4)[C@H]21)C3(C)C | LNCaP | trypan blue | 3 nM, 72 h | inhibition | > 65% |
| COc1cc(Nc2nccc(-c3cnn4nc(OC)ccc34)n2)cc(C(F)(F)F)c1 | LOU-NH91 | ATP luminescence | – | IC50 | 190 nM |
| COc1cccc(Oc2ccccc2NC(=O)CNC(=O)c2cccc3ccccc23)c1 | SF-295 | SRB | 48 h | GI50 | 0.112 µM |
